We go through five molecules from ChEMBL document CHEMBL3098021, “New anti-inflammatory cembranoid diterpenoids from the Vietnamese soft coral Lobophytum crassum” (Bioorg Med Chem Lett, 2014).

The IC50 is the concentration needed to halve the response being measured.

Experiment [1] is described as follows: (§1) Inhibition of TNF-alpha-induced NF-kappaB transcriptional activation in human HepG2 cells preincubated for 1 hr followed by TNF-alpha challenge measured after 1 hr by luciferase reporter gene assay. The class given is cell-based. An outline of the steps:
(§2)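 HepG2 cells were transfected with an NF-κB-responsive firefly luciferase reporter plasmid (minimal CMV promoter plus tandem NF-κB response elements) and stimulated with 10 ng/mL TNFα. Compounds were tested across a concentration range, with a DMSO vehicle control and sulfasalazine (1.0 µM) as positive control. Luciferase activity was read out, data are mean ± SD (n = 3), and IC50 was derived from the dose–response.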

In experiment [2] the test system is HepG2. In words: Inhibition of TNF-alpha-induced COX2 mRNA expression in human HepG2 cells preincubated for 1 hr followed by TNF-alpha challenge measured after 6 hrs by RT-PCR analysis. It counts as functional, cell-based.
The subject of experiment [3] is HepG2. The experiment is described as §1. The class given is cell-based. An outline of the steps:
as §2

Experiment [4] has as its system HepG2. Nature of the experiment: Inhibition of TNF-alpha-induced iNOS mRNA expression in human HepG2 cells preincubated for 1 hr followed by TNF-alpha challenge measured after 6 hrs by RT-PCR analysis. The class given is functional, cell-based.

Take `O=C(O)c1cc(/N=N/c2ccc(S(=O)(=O)Nc3ccccn3)cc2)ccc1O` [SULFASALAZINE]: in experiment [1], the IC50 was 0.9 µM.
On the same count and under the same terms, then `C=C1CO[C@H]2/C=C(\C)CC[C@@H](O)[C@@](C)(O)C/C=C/[C@@](C)(O)CC[C@@]12O`, with above 20 µM.
Take `C/C1=C\[C@@H]2O[C@@H](O)[C@@]3(C)O[C@@]23CC/C(C)=C/CC[C@](C)(O)[C@@H](O)CC1`: the inhibition result in experiment [2], in experiment [3] and in experiment [4] was “Dose-dependent effect” each time. Besides, in experiment [1], inhibition was half-maximal at 6.3 µM (IC50).
In experiment [1], `C=C1CO[C@H]2/C=C(\C)CC[C@@H](O)[C@@](C)(O)C/C=C/[C@](C)(O)CC[C@@]12O` displayed an IC50 above 20 µM.
As for `C/C1=C\[C@@H]2O[C@@H](O)[C@@]3(C)O[C@@]23CC/C(C)=C/CC[C@](C)(O)[C@H](O)CC1`, the inhibition entry in experiment [2], in experiment [3] and in experiment [4] was “Dose-dependent effect” each time. Also, in experiment [1], the half-maximal inhibitory concentration (IC50) turned out to be 6.63 µM.
